In ChEMBL document CHEMBL1629624, “In vitro and in vivo studies to characterize the clearance mechanism and potential cytochrome P450 interactions of anidulafungin” (Antimicrob Agents Chemother, 2009):

Legend:
Type in all cases: ADME, organism-based
Plasma [1] = assay: Volume of distribution at steady state in Sprague-Dawley rat plasma at 5 mg/kg, iv by liquid scintillation counting; design: dose 5 mg/kg, route intravenous; conditions: in vivo
In short: (§1)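 Male Sprague-Dawley rats, single i.v. bolus of [14C]drug. Blood by cardiac puncture from three noncannulated rats killed at each time from 0.25 to 168 h; plasma separated from an aliquot. Radioactivity by liquid scintillation counting. Parameters come from a composite profile of mean values, taking 1 g as equal to 1 ml.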

[2] = Drug level in human assessed as radioactive drug recovery in urine at 100 uCi, iv after 216 hrs by liquid scintillation counting; conditions: in vivo
In short: (§2)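 Nine healthy men given a single i.v. infusion of [14C]drug. Urine collected predose, at 0-2, 2-4, 4-8 and 8-24 h, then every 24 h to day 10. Feces collected predose and every 24 h to day 10. Radioactivity measured by liquid scintillation counting and totalled as cumulative percent of dose through 216 h.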

Plasma [3] = assay: Tmax in human plasma at 100 uCi, iv by liquid scintillation counting; conditions: in vivo
In short: (§3)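 Nine healthy men, single i.v. infusion of [14C]drug (planned 100 mg/100 μCi, mean delivered 95 μCi) over 100 min. Heparinized blood sampled from 0 to 18 h, then daily through day 10, plus follow-up. Total radioactivity in plasma and whole blood by liquid scintillation counting, reported as mg equivalents. Noncompartmental analysis; values are means (%CV).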

Plasma [4] = assay: Mean residence time in human plasma at 100 uCi, iv by liquid scintillation counting; conditions: in vivo; in short: as §3
[5] = Drug level in noncannulated Sprague-Dawley rat assessed as radioactive drug recovery in carcass at 5 mg/kg, iv after 168 hrs by liquid scintillation counting; design: dose 5 mg/kg, route intravenous; conditions: in vivo
In short: (§4)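 Male Sprague-Dawley rats, single i.v. bolus of [14C]drug. Five bile duct-cannulated rats: bile collected at 0-4, 4-8 and 8-24 h, then every 24 h to 168 h. Three noncannulated rats were killed at 168 h. Urine and feces collected over set intervals; carcass and cage washings taken at sacrifice. Liquid scintillation counting, expressed as percent of dose.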

[6] = Drug level in bile-duct cannulated Sprague-Dawley rat assessed as radioactive drug recovery in feces at 5 mg/kg, iv after 168 hrs by liquid scintillation counting; design: dose 5 mg/kg, route intravenous; conditions: in vivo; in short: as §4
[7] = Volume of distribution at steady state in human whole blood at 100 uCi, iv by liquid scintillation counting; conditions: in vivo
In short: (§5)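 Healthy adult men (n = 9), single i.v. infusion of [14C]drug over 100 min at 1 mg/min. 100 mg/100 μCi was planned; the mean actually given was 88.3 mg and 95 μCi. Heparinized samples drawn from 0 h through day 10 and at follow-up. Total radioactivity in plasma or whole blood counted by liquid scintillation and expressed as mg equivalents. Noncompartmental analysis, given as mean (%CV).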

Plasma [8] = assay: Volume of distribution at steady state in human plasma at 100 uCi, iv by liquid scintillation counting; conditions: in vivo; in short: as §5
[9] = Volume of distribution at steady state in Sprague-Dawley rat whole blood at 5 mg/kg, iv by liquid scintillation counting; design: dose 5 mg/kg, route intravenous; conditions: in vivo
In short: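 Male Sprague-Dawley rats, single i.v. bolus of [14C]drug, 5 mg/kg. Blood by cardiac puncture from three non-cannulated rats killed at each time from 0.25 to 168 h. Radioactivity counted by liquid scintillation. Noncompartmental parameters taken from a composite profile of mean values per time point, assuming 1 g blood equals 1 ml.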

[10] = Drug level in noncannulated Sprague-Dawley rat assessed as radioactive drug recovery in feces at 5 mg/kg, iv after 168 hrs by liquid scintillation counting; design: dose 5 mg/kg, route intravenous; conditions: in vivo; in short: as §4
[11] = Half life in Sprague-Dawley rat whole blood at 5 mg/kg, iv by liquid scintillation counting; design: dose 5 mg/kg, route intravenous; conditions: in vivo; in short: as §1
[12] = Half life in human whole blood at 100 uCi, iv by liquid scintillation counting; in short: as §3
[13] = Drug level in human assessed as radioactive drug recovery in feces at 100 uCi, iv within 216 hrs by liquid scintillation counting; conditions: in vivo; in short: as §2
Plasma [14] = assay: Cmax in Sprague-Dawley rat plasma at 5 mg/kg, iv by liquid scintillation counting; design: dose 5 mg/kg, route intravenous; conditions: in vivo; in short: as §1
Plasma [15] = assay: Half life in Sprague-Dawley rat plasma at 5 mg/kg, iv by liquid scintillation counting; design: dose 5 mg/kg, route intravenous; conditions: in vivo; in short: as §1
[16] = Mean residence time in human whole blood at 100 uCi, iv by liquid scintillation counting; conditions: in vivo; in short: as §3
Plasma [17] = assay: Clearance in human plasma at 100 uCi, iv by liquid scintillation counting; conditions: in vivo; in short: as §3
[18] = Cmax in human whole blood at 100 uCi, iv by liquid scintillation counting; design: route intravenous; conditions: in vivo; in short: as §3
Plasma [19] = assay: Cmax in human plasma at 100 uCi, iv by liquid scintillation counting; design: route intravenous; conditions: in vivo; in short: as §3
[20] = Drug level in human assessed as radioactive drug recovery in feces at 100 uCi, iv after 216 hrs by liquid scintillation counting; conditions: in vivo; in short: as §2
[21] = Drug level in bile-duct cannulated Sprague-Dawley rat assessed as radioactive drug recovery in bile at 5 mg/kg, iv after 168 hrs by liquid scintillation counting; design: dose 5 mg/kg, route intravenous; conditions: in vivo; in short: as §4
[22] = Tmax in Sprague-Dawley rat whole blood at 5 mg/kg, iv by liquid scintillation counting; design: dose 5 mg/kg, route intravenous; conditions: in vivo; in short: as §1
[23] = Drug level in bile-duct cannulated Sprague-Dawley rat assessed as radioactive drug recovery in carcass at 5 mg/kg, iv after 168 hrs by liquid scintillation counting; design: dose 5 mg/kg, route intravenous; conditions: in vivo; in short: as §4
[24] = Cmax in Sprague-Dawley rat whole blood at 5 mg/kg, iv by liquid scintillation counting; design: dose 5 mg/kg, route intravenous; conditions: in vivo; in short: as §1
Plasma [25] = assay: Half life in human plasma at 100 uCi, iv by liquid scintillation counting; in short: as §3
[26] = Clearance in human whole blood at 100 uCi, iv by liquid scintillation counting; conditions: in vivo; in short: as §3
[27] = Tmax in human whole blood at 100 uCi, iv by liquid scintillation counting; conditions: in vivo; in short: as §3
Plasma [28] = assay: Tmax in Sprague-Dawley rat plasma at 5 mg/kg, iv by liquid scintillation counting; design: dose 5 mg/kg, route intravenous; conditions: in vivo; in short: as §1

SMILES: CCCCCOc1ccc(-c2ccc(-c3ccc([14C](=O)N[C@H]4C[C@@H](O)[C@@H](O)NC(=O)[C@@H]5[C@@H](O)[C@@H](C)CN5C(=O)[C@H]([C@H](C)O)NC(=O)[C@H]([C@H](O)[C@@H](O)c5ccc(O)cc5)NC(=O)[C@@H]5C[C@@H](O)CN5C(=O)[C@H]([C@H](C)O)NC4=O)cc3)cc2)cc1 [[14C]-ANIDULAFUNGIN]
- Vdss (Plasma [1]): 1.056 L/kg
- Drug uptake [2]: 0.56%
- Tmax (Plasma [3]): 1.78 h
- MRT (Plasma [4]): 162 h
- Drug uptake [5]: 23.1%
- Drug uptake [6]: 17.1%
- Vdss [7]: 61.6 L
- Vdss (Plasma [8]): 57.6 L
- Vdss [9]: 0.696 L/kg
- Drug uptake [10]: 77.1%
- t1/2 [11]: 52.1 h
- t1/2 [12]: 139 h
- Drug uptake [13]: 10%
- Cmax (Plasma [14]): 6.84 ugequiv/ml
- t1/2 (Plasma [15]): 52.9 h
- MRT [16]: 174 h
- CL (Plasma [17]): 0.356 L/h
- Cmax [18]: 3380 ng/mL
- Cmax (Plasma [19]): 3020 ng/mL
- Drug uptake [20]: 29.5%
- Drug uptake [21]: 33.9%
- Tmax [22]: 0.25 h
- Drug uptake [23]: 40.4%
- Cmax [24]: 11.5 ugequiv/ml
- t1/2 (Plasma [25]): 119 h
- CL [26]: 0.356 L/h
- Tmax [27]: 1.75 h
- Tmax (Plasma [28]): 0.25 h
